How the values were obtained:
[1] = molecular target: T1, Neprilysin (Oryctolagus cuniculus, UniProt P08049); experiment: (§1) Inhibition of neutral endopeptidase (NEP)
T1 sequence (P08049 whole entry): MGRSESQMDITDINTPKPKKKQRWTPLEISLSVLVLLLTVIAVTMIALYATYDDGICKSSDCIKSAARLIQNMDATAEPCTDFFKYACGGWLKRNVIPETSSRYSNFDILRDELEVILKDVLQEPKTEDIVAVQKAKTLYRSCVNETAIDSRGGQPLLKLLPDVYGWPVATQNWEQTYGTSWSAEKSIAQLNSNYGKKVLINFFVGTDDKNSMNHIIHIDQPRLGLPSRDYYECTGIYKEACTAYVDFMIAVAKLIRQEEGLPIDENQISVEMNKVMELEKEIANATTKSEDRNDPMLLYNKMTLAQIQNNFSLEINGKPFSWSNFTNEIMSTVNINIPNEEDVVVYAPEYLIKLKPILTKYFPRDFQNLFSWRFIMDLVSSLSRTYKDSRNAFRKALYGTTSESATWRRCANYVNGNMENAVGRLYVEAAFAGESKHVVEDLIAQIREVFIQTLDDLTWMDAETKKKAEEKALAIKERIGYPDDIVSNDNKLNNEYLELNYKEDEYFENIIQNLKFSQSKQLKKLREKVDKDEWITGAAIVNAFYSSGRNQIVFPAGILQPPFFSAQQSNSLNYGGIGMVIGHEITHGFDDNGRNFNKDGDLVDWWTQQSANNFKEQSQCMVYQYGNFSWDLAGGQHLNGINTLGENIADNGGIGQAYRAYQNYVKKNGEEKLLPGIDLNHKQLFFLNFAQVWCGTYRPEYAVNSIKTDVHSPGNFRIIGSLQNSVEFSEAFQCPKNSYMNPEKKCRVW
In short: (§2)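 NEP purified from rabbit kidney (final 250 ng/mL) preincubated 10 min at 37 °C with or without increasing inhibitor concentrations in 50 mM Tris-HCl pH 7.4. Reaction stopped after 1 h with DMSO.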

[2] = molecular target: T2, Angiotensin-converting enzyme (Rattus norvegicus, UniProt P47820); experiment: Inhibition of Angiotensin I converting enzyme (ACE)
T2 sequence (P47820 whole entry): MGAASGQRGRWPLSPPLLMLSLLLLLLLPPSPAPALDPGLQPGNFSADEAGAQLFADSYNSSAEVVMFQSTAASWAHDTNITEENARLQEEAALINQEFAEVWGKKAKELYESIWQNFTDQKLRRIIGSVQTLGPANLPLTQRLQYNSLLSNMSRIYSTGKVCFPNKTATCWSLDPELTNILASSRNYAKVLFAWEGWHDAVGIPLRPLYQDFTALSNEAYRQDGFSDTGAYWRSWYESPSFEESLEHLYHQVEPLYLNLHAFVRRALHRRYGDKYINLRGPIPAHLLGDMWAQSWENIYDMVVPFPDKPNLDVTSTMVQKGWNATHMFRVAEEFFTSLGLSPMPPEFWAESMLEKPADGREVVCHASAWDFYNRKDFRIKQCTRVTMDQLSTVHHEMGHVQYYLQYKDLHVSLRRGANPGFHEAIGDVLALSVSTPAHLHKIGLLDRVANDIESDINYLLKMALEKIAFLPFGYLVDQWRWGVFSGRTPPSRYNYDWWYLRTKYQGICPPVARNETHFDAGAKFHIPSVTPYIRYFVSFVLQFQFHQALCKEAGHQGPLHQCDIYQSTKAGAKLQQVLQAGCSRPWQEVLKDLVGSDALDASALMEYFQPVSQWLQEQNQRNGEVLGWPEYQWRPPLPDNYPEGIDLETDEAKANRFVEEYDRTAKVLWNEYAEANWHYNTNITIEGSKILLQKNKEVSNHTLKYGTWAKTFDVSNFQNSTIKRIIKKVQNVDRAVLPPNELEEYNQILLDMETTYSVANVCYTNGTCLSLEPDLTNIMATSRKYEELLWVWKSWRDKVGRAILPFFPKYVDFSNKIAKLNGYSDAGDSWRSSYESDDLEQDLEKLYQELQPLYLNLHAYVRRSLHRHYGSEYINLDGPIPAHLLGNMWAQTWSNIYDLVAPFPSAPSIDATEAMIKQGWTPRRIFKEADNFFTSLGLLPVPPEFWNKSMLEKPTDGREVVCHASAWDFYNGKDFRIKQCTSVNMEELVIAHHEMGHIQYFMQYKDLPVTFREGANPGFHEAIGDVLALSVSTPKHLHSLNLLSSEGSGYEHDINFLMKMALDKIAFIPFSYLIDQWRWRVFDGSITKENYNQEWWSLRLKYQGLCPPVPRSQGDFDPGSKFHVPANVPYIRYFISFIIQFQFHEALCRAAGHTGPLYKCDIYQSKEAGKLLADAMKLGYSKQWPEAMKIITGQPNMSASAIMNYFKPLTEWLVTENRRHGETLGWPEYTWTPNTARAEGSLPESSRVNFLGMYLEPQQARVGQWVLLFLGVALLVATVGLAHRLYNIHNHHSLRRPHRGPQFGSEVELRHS
In short: (§3)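 ACE purified from rat testis, final 0.02 pmol/100 µL, preincubated 10 min at 37 °C with or without various inhibitor concentrations in 50 mM Tris/HCl/NaCl 1% pH 7.4. Then 50 µM N-Cbz-Phe-His-Leu (Km 50 µM) added for 30 min. Stopped with 2 N NaOH and diluted with water. Released His-Leu measured fluorometrically.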

[3] = molecular target: T3, Endothelin-converting enzyme 1 (Homo sapiens, UniProt P42892); experiment: (§4) Inhibition of Endothelin-converting enzyme 1 (ECE)
T3 sequence (P42892 whole entry): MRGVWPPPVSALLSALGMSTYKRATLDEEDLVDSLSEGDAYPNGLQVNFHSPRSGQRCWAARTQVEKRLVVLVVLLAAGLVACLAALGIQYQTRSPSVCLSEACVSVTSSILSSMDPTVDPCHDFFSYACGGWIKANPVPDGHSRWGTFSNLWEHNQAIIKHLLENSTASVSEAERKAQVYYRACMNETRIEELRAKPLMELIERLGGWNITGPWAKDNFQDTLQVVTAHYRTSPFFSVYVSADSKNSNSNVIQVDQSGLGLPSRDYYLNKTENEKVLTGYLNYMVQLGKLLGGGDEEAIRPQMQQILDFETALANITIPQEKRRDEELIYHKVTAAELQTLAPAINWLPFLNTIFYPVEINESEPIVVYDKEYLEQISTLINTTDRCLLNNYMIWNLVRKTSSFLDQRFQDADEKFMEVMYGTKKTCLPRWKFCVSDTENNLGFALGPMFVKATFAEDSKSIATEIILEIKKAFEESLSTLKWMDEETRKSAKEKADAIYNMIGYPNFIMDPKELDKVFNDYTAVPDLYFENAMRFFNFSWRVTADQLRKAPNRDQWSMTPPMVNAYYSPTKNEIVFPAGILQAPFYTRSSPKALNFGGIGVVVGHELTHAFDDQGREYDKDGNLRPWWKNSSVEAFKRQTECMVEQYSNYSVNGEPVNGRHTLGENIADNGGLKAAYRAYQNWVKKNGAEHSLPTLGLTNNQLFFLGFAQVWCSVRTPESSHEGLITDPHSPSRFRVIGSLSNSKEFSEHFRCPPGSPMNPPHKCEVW
In short: (§5)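 Recombinant human ECE-1c from Cos-7 cells, 4 µg total protein per well, preincubated 10 min at 37 °C in 50 mM tris-maleate pH 6-8 with or without rising inhibitor concentrations. Reaction started with 20 µM (Pya21-(p-NO2)Phe22)bigET(19-35) (Km 20 µM), run 1 h at 37 °C, stopped by cooling. Fluorescence read at ex 340/em 400 nm.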

[4] = molecular target: T3, Endothelin-converting enzyme 1; experiment: as §4; remark: listed apart in the source
[5] = molecular target: T1, Neprilysin; experiment: as §1; remark: listed apart in the source
In short: as §2, with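 “7.4. Substrate Dansyl-Gly-(p-NO2)Phe-β-Ala (DGPA; Km 37 μM) added to 50 μM final.” for “7.4.”, “DMSO. Fluorescence read at ex 340/em 530 nm.” for “DMSO.”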

[6] = molecular target: T2, Angiotensin-converting enzyme; experiment: Inhibition of Angiotensin I converting enzyme ACE); in short: as §3
[7] = molecular target: T3, Endothelin-converting enzyme 1; experiment: Inhibition activity towards human recombinant Endothelin-converting enzyme 1 (hECE-1c) expressed in Cos-7 cells; format: cell-based; in short: as §5
[8] = molecular target: T2, Angiotensin-converting enzyme; experiment: Inhibition of Angiotensin I converting enzyme (ACE) purified from rat testis; in short: as §3
[9] = molecular target: T1, Neprilysin; experiment: Inhibition of neutral endopeptidase (NEP) isolated from rabbit kidney
In short: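 Rabbit kidney NEP purified to homogeneity, final 250 ng/mL, preincubated 10 min at 37 °C with or without rising inhibitor concentrations in 50 mM Tris-HCl pH 7.4. Then 50 µM DGPA (Dansyl-Gly-(p-NO2)Phe-β-Ala; Km 37 µM) added for 1 h. Stopped with DMSO. Fluorescence read at ex 340/em 530 nm.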

Compound	Ki [1] [nM]	Ki [2] [nM]	Ki [3] [µM]	IC50 [5] [nM]	other results
O=P(O)(O)C(CCc1cccc2ccccc12)N[C@@H](Cc1ccc(-c2ccccc2)cc1)c1nnn[nH]1 (stereo partly drawn)	2.2	> 10000	0.0108		
O=C1N[C@H](C(=O)O)CCCCCCc2cccc(c2)CC1CS (stereo partly drawn)				4	IC50 [4]: 620 nM; IC50 [6]: 175 nM
O=C(O)[C@H](Cc1ccc2c(c1)oc1ccccc12)NCP(=O)(O)O				2300	
C[C@H](CS)C(=O)N1CCC[C@H]1C(=O)O [CAPTOPRIL]	> 1000		> 10		
O=C(O)CNC(=O)C(CS)Cc1ccccc1 (stereo not drawn) [THIORPHAN]		> 100	> 10		
O=C(O)C(Cc1c[nH]c2ccccc12)NC(=O)C(CS)C(c1ccccc1)c1ccccc1 (stereo not drawn)	140	250	> 10		
CS(=O)(=O)N[C@@H](CCCCN)C(=O)N[C@@H](Cc1ccccc1)P(=O)(O)CC1(C(=O)N[C@@H](Cc2c[nH]c3ccccc23)C(=O)O)CCCC1				90	
C[C@H](c1ccc(-c2ccccc2)cc1)[C@H](CS)C(=O)N[C@@H](Cc1c[nH]c2ccccc12)C(=O)O					Ki [7]: 110 nM; Ki [8]: 65 nM; Ki [9]: 30 nM

Source: ChEMBL document CHEMBL1135904, “Toward an optimal joint recognition of the S1' subsites of endothelin converting enzyme-1 (ECE-1), angiotensin converting enzyme (ACE), and neutral endopeptidase (NEP)” (J Med Chem, 2002)
